A selection: hits, their analogues and other compounds. The true share with any hit is near 3.9%.
TAAR1 antagonist: antagonists of human TAAR1. inhibition, % at 3 µM. CHO RD-HGA16 TAAR1, Fluo-8 calcium fluorescence, antagonist. actives 1.5% (n = 360,000);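 active = inhibition above a per-plate cutoff, the mean inhibition of test compounds on that plate plus 3 SD, cut at about 49% in these data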;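 note: 0% = DMSO plus EC80 beta-PEA response and 100% = DMSO alone without agonist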
Target sequence (Q96RJ0 whole entry, looked up): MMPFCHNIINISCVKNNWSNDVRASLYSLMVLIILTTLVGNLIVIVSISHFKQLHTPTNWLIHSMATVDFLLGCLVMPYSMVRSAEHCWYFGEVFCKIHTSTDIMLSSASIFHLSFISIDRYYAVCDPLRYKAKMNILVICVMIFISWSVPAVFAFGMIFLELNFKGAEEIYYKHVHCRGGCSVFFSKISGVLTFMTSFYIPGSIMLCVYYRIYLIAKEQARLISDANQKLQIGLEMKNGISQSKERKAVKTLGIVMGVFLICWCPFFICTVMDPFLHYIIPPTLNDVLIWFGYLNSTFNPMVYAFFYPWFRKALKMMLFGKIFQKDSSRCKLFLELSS
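Assay system: CHO-derived RD-HGA16 cells stably expressing human TAAR1 plus Gα16. Timing: 140 s kinetic read after compound, 140 s after agonist. Technique: kinetic Fluo-8 calcium fluorescence measurement. Measure: % inhibition of agonist calcium response.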
TAAR1 ag: agonists of human TAAR1 | actives 0.99% (n = 360,000) | AID 624467 | CHO RD-HGA16 TAAR1, Fluo-8 calcium fluorescence; vehicle wells 0%, saturating PEA agonist 100% | activation, % at 3 µM;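 active = activation above the mean activation of all test compounds in the run plus 3 SD, cut at about 38% in these data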
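Test system: RD-HGA16 (CHO) cells co-expressing Gα16 and hTAAR1 / Benchmarks: DMSO vehicle as 0%, PEA at EC100 as 100% / Repeats: no replicates (n 1) / Measure: % activation from peak over basal fluorescence ratio, DMSO-to-PEA scaled / Timing: 17-24 h plating, Fluo-8 75 min 37 °C, 30 min RT / Technique: kinetic Fluo-8 calcium fluorescence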
CHO parental Ca: signal in parental CHO cells, OX1R antagonist counter-screen; parental CHO-K1, ATP-induced calcium, Fluo-8 fluorescence; inhibition, % at 5.6 µM; actives 0.63% (n = 330,000);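 active = inhibition above that plate's mean sample inhibition plus 3 SD, cut at about 26% in these data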;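 note: 0% = ATP-challenged DMSO wells and 100% = DMSO wells without ATP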
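material = parental CHO cells | also added = ATP as calcium-mobilizing challenge | dosing = single point at 5.6 µM | detection = intracellular calcium via Fluo-8 no-wash fluorescent dye | read-out = % inhibition | benchmarks = low control ATP plus DMSO, high control DMSO only | repeats = one well per compound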
OX1R antag-1: antagonists of human orexin 1 receptor (OX1R) | OX1R-expressing cells, FRET antagonist read-out | O43613 | inhibition, % at 6.6 µM | actives 1.8% (n = 330,000); in the data active = inhibition mostly above about 38%, no sharp cut-off; inactive = mostly below about 40%;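 note: 0% = agonist challenge alone and 100% = reference antagonist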
OX1R antag-2: blocks the human orexin 1 receptor. CHO/OX1R cells, Fluo-8 calcium fluorescence, orexin A. inhibition, % at 5 µM. actives 0.43% (n = 330,000). AID 434989;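 active = inhibition above its plate's threshold, mean inhibition of all tested compounds on the plate plus 3 SD, cut at about 37% in these data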;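 note: 0% = orexin A challenge wells and 100% = SB-334867-A antagonist wells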
* marks the source's active call; other numbers are inactive results; . = no result given.

SMILES	TAAR1 antagonist	TAAR1 ag	CHO parental Ca	OX1R antag-1	OX1R antag-2
CC(=O)NC(c1cccc(F)c1)c1nc(/C=C/c2ccccc2)cs1 (stereo not given)	-6.9	7.3	.	.	.
CC(C)CNC(=O)C1C(=O)Nc2ccccc2C(=O)N1C(C)(C)C (stereo not given)	-19.4	6.3	.	.	.
CCOC(=O)[C@]12CCCC=C1N(Cc1ccccc1)C(=O)[C@H](CC(=O)NCCc1ccccc1OC)C2	-21.7	28.4	.	.	.
O=C(O)c1ccccc1N1C(=O)c2cccc3cccc(c23)C1=O	-5.1	2.4	-3.2	65.6*	-13.3
CCOc1ccc(N(CC(=O)Nc2cc(Cl)ccc2C)S(C)(=O)=O)cc1	-6.2	1.4	-7.9	9.9	-12.5
CCOc1ccccc1NC(=O)C(OC(=O)c1ccccc1O)c1ccccc1 (stereo not given)	8.0	0.7	-21.1	9.8	-17.2
Cc1ccc(S(=O)(=O)C[C@@H]2OC[C@H](C(C)C)N2S(=O)(=O)c2ccc(C)cc2)cc1	-23.0	-1.2	.	.	.
CS(=O)(=O)c1ccc(NCCc2ccccn2)c([N+](=O)[O-])c1	9.1	-2.3	-6.0	52.2*	-16.9
N#CC1(C#N)[C@@H](C(=O)C23CC4CC(CC(C4)C2)C3)C12CCOCC2	-9.5	2.5	-1.4	6.2	5.6
Cc1nc(NCCc2ccccc2)c2oc3ccccc3c2n1	26.5	6.1	46.2*	37.1*	18.5
CCCCN(Cc1ccco1)C(=O)C1CCCN(c2ncnc3c2nc2n3CCCCC2)C1 (stereo not given)	-10.8	-1.9	-19.4	39.7*	5.6
CCNC(=O)OC[C@H]1O[C@H](C#Cc2ccc(C(C)(C)C)cc2)C=C[C@H]1OC(C)=O	-9.6	0.4	.	.	.
Cc1sc2ncnc(N3CCN(S(=O)(=O)c4ccc(C(C)(C)C)cc4)CC3)c2c1C	-0.2	2.2	51.1*	11.3	36.7
Cc1csc(NC(=O)CCc2c(C)nc3cc(-c4ccc(Cl)cc4)nn3c2C)n1	-3.6	2.2	-4.5	6.3	-16.9
COC(=O)[C@]12CCCCC=C1N(CCc1ccc(OC)c(OC)c1)C(=O)[C@H](CC(=O)N1CCC(c3ccccc3)CC1)C2	67.0*	4.7	.	.	.
O=C(NCC(c1cccs1)N1CCOCC1)c1cc2ccccc2oc1=O (stereo not given)	4.7	2.9	-21.7	25.9*	3.2
COc1ccc(/C=N/Nc2nnc(C)n2N)cc1OC(C)=O	19.5	-1.9	0.8	55.7*	-9.9
COC(=O)[C@]12CCCCC=C1N(Cc1cccc3ccccc13)C(=O)[C@H](CC(=O)NCCC(C)C)C2	61.6*	9.4	.	.	.
Cc1ccc(S(=O)(=O)N2CC3C(=O)C[C@@H](c4ccccc4)N(S(=O)(=O)c4cccc(Cl)c4)C3CC2c2ccccc2)cc1 (stereo not given in full)	-0.3	1.5	.	.	.
COc1cc2sc3ccc(-c4ccc5[nH]ccc5c4)cc3c(=O)c2cc1OC	40.7	2.3	18.0	40.5	29.7
CCC1(c2ccc(OC)cc2)NC(=O)N(CC(=O)N2CCc3ccccc32)C1=O (stereo not given)	32.8	63.5*	.	.	.
COc1cccc(-c2ccc3c(c2)[C@@H]2C[C@H]4[C@@H](CN2CC3)[C@H](C)ON4C)c1	-0.4	0.1	.	.	.
C=CCn1c(Sc2ncc([N+](=O)[O-])s2)n[nH]c1=O	-12.1	5.2	11.3	56.5*	20.7
COc1cc(C(C)=O)ccc1OCC(=O)Nc1ccc(C)c(S(=O)(=O)N2CCCCCC2)c1	76.6*	18.5	32.5*	29.0	53.4*
NC(=O)CN1CCN(CCN2C(=O)c3cccc4cccc(c34)C2=O)CC1	-5.2	0.0	-4.7	41.6*	-1.9
SMILES	TAAR1 antagonist	TAAR1 ag	CHO parental Ca	OX1R antag-1	OX1R antag-2
CCCN(C(=O)CSCC(=O)Nc1cccc(C)c1)c1c(N)n(Cc2ccccc2)c(=O)[nH]c1=O	-33.5	1.6	-3.5	13.6	-16.3
O=C(N[C@H](C(=O)N1CCC[C@H]1C(=O)NCCc1ccccc1Cl)C1CCCCC1)c1ccc(Cl)c(Cl)c1	-1.3	4.0	.	.	.
CCC1(c2ccccc2)NC(=O)N(CC(=O)N(CC(=O)Nc2ccccc2C(F)(F)F)Cc2ccco2)C1=O (stereo not given)	18.3	44.4*	-9.1	6.6	-9.1
O=c1[nH]c2cc(C(F)(F)F)ccc2n1-c1cc(C(F)(F)F)ccc1O	-7.5	1.8	83.8*	22.1	51.2*
COc1cccc(C(=O)O/N=C2\CCS(=O)(=O)c3sccc32)c1	-10.9	7.1	-16.8	6.7	-8.3
CCOC(=O)/C(N=Nc1c(C)n(C)n(-c2ccccc2)c1=O)=C(/O)c1ccccc1	-12.7	5.8	1.7	52.4*	-14.2
CCCN1C(=O)c2cc(C(=O)Nc3cccc(C(C)=O)c3)ccc2C1Nc1cccc(C(C)=O)c1 (stereo not given)	73.8*	14.0	1.1	9.1	-26.1
Cc1ccc(-n2nnc3c(=O)n(Cc4cccc(C)c4)cnc32)cc1	-10.7	1.1	-4.9	0.9	-15.7
COc1ccc2c(c1)[C@@]1(OCCC=C[C@H]1C)C(=O)N2Cc1ccccc1C(F)(F)F	-49.3	6.0	.	.	.
O=C(C(=O)N1CCN(c2ccccc2)CC1)c1ccccc1	-7.6	1.0	.	.	.
O=C(Nc1ccccc1Cl)c1cc[n+](Cc2ccc([N+](=O)[O-])cc2)cc1	2.9	7.4	0.0	40.0*	-14.4
CN1CCN(c2ccc(C(F)(F)F)cc2NC(=O)Nc2ccccc2)CC1	28.8	52.5*	27.0	-6.4	17.1
CN1CCC(NC(=O)Nc2cccc(C(F)(F)F)c2)CC1	19.9	6.9	12.5	13.4	-2.9
O=C1OC(c2ccc(O)cc2)(c2ccccc2O)c2ccccc21 (stereo not given)	-13.5	1.3	.	.	.
O=c1[nH][nH]c(=S)n1C1CCCCC1	.	.	-7.8	6.9	-2.6
CC(C)(C)OC(=O)C[C@H]1C/C=C\C[C@@H](CC(=O)N[C@H](CO)Cc2ccccc2)C(=O)N2CCC[C@H]2COC1=O	29.0	13.8	-6.3	8.2	-2.7
CCCCN1C(=O)/C(=C/C=C2/CC(C)(C)CN2C)SC1=S	17.2	25.7	47.5*	28.7	46.3*
Cn1c(=O)c(C(=O)Nc2ncccc2O)c(O)c2ccccc21	6.5	5.9	47.8*	16.9	26.8
Cc1cc(/C=C2\SC(=S)N(C)C2=O)c(C)n1-c1ccccc1O	43.7	5.8	36.4*	34.0	51.5*
CCCCNC(=O)c1ccc2nc(CC)c(N(CC)CCN(C)C)n2c1	-17.0	-0.3	.	.	.
